This data set can be described thus: Toxicity liver stage against HepG2, at 10uM. Type of data set: cell-based. Conditions: human, HepG2-A16-CD81EGFP cells; read-out: INHIBITION
The arrangement: test concentration 10 uM, cell line HepG2-A16-CD81EGFP. The procedure, abridged: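 Uninfected HepG2-A16-CD81EGFP cells, 3 × 10^3 per well, 1536-well, plated on prespotted compound at 10 μM final, parasite-free screening media added to match infected plates; puromycin 10 μM positive, DMSO 0.5% negative; run in parallel with 48 h PbLuc assay at 37 °C, 5% CO2; viability by CellTiter-Glo luminescence, normalized to controls.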

We go through 97 molecules from ChEMBL document CHEMBL4513216, “Probing the Open Global Health Chemical Diversity Library for Multistage-Active Starting Points for Next-Generation Antimalarials” (ACS Infect Dis, 2020).

Consider `OCC1CCCCN1CCn1ccnc1-c1ccc2c(c1)OCCO2` (configuration not stated), for which the cytotoxicity at 10 µM was -3.65%.
In the case of `CC(C)(C)OC(=O)NCC1CCN(C(=O)c2ccc(F)cc2F)C1` (configuration not stated) it was 11.5%; in that of `O=C(C[C@@H]1COC[C@H]2CN(C(=O)c3ccccn3)C[C@@H]12)N1CCCC1`, -104%.
In the case of `Cc1ccc(CNC(=O)c2ccc(=O)n(C)n2)c(OC2CCCC2)c1` it was 5.25%.
In the case of `O=C(Cn1cnnn1)NCC1(O)CCCc2ccccc21` (configuration not stated) it was -42.3%; in that of `CC(C)C(=O)N1CC2(CCN(CC(C)(C)C)CC2)C1`, -5.28%.
For `O=C(NCCc1nnc2n1CCC2)NC1(c2cccc(F)c2)CC1`, the cytotoxicity at 10 µM stood at 3.07%.
For the molecule `COC(=O)CC1CCN(C(=O)c2ccc(C)cc2)CC1`, the cytotoxicity at 10 µM was 4.99%.
In the case of `O=C(COc1ccc(F)cc1F)N1CCOCC(O)(CN2CCCC2)C1` (configuration not stated) it was 0.678%.
In the case of `CN(C)CCN(Cc1ccc(F)cc1)C(=O)c1ccn(C)c(=O)c1` it was -4.62%; in that of `CC(C)C(Sc1nncn1C1CC1)C(=O)NCc1cccnc1` (configuration not stated), -6.86%.
In the case of `CN(C)CC1CN(Cc2ccc3c(c2)OCO3)Cc2nccn2C1` (configuration not stated) it was -0.362%; in that of `CN(Cc1ccco1)Cc1cnc2n1CCN(c1ncccn1)CC2`, -0.603%.
Take `O=C(NCC1CC1)C1CN(C(=O)Cc2cccs2)CC12CCOCC2` (configuration not stated): the cytotoxicity at 10 µM turned out to be 4.76%.
In the case of `COc1ccc(CCN2CCCC(Cn3nc(C)nc3C)C2)cc1` (configuration not stated) it was -3.34%; in that of `CCCC(C#N)NC(=O)COC1CCCCC1` (configuration not stated), 8.71%; in that of `CCS(=O)(=O)N1C[C@H]2CC[C@](O)(c3ccc(C)cc3)[C@H]2C1`, -23.2%.
In the case of `Cc1nn(C)c(C)c1NC(=O)CCn1ncc2ccccc21` it was 10.8%; in that of `O=S(=O)(C1CC1)N1CCC2(CCCN(Cc3ccccn3)C2)CC1`, 5.97%; in that of `CO[C@H]1CC[C@H]2[C@H]1OCCN2Cc1ccc(F)c(F)c1`, 22.3%.
As for `CC(=O)NCCCC(=O)N1CCC(Sc2cccc(C)c2)CC1`, the cytotoxicity at 10 µM was 2.06%.
In the case of `O=S(=O)(N1CCCCCC1)N1CCN(Cc2ccc(F)cc2Br)CC1` it was -132%; in that of `COc1ccc(C(=O)NCC(c2cccn2C)N2CCCC2)c(OC)c1` (configuration not stated), 1.31%; in that of `O=C(NCC1CCC1)c1ccc(-n2ccnc2)nn1`, 2.18%.
In the case of `Cc1cc(C(=O)N2C[C@@H]3COC[C@]3(c3nnc(C)o3)C2)on1` it was -0.505%; in that of `Cc1cc(N2CCOC(c3ccc(N(C)C)cn3)C2)nc(N)n1` (configuration not stated), 5.62%.
In the case of `CN(CC(F)(F)F)C(=O)COc1nc(Cc2ccc(F)cc2)no1` it was 9.36%; in that of `O=C(Nc1cccnc1)C1=NN(c2ccccc2)C(=O)CN1`, -7.12%; in that of `c1cncc(Cc2nnc3n2CCN(CC2CCCNC2)CC3)c1` (configuration not stated), 2.1%.
In the case of `Cc1ccccc1N1CCN(C(=O)c2cnc(C3CC3)nc2)C(C)C1` (configuration not stated), the cytotoxicity at 10 µM was 2.09%.
In the case of `O=C(CSCCN1CCOCC1)N1CCc2ccccc2C1` it was -6.58%; in that of `Cc1csc(CN2CCC[C@]3(C[C@H](OCC4CC4)CO3)C2)n1`, -141%.
On to `CS(=O)(=O)NCc1cncc2c1CCN(CC1CCOC1)C2` (configuration not stated), for which the cytotoxicity at 10 µM came to 12.7%.
As to `CC1CCN(C(=O)[C@H]2C[C@@H]3CCN(CC4CCOCC4)C[C@H]3O2)CC1`, the cytotoxicity at 10 µM turned out to be 5.35%.
In the case of `CC(C)OCCN(C)C(C)c1cccc(S(N)(=O)=O)c1` (configuration not stated) it was -8.6%.
As to `CCN(Cc1ccc(O)c(C(=O)O)c1)CC1CCOCC1`, the cytotoxicity at 10 µM was -5.24%.
In the case of `CCc1nc(NCCCn2cccn2)c2c(n1)c(C)nn2CC` it was 6.36%; in that of `CCCn1nc2c(cc1=O)CN(Cc1nc(-c3ccco3)no1)CC2`, -7.69%; in that of `O=C(NCCN1CCOCC1)c1scnc1Cl`, -2.09%.
In the case of `Cc1cnn(-c2ccc(S(N)(=O)=O)cc2F)c1` it was 1.64%; in that of `O=C(Nc1ccc2c(c1)OCO2)N1CCN(CCn2cccn2)CC1`, 0.741%.
In the case of `c1cnc(Nc2cc(CCC3CCCNC3)ccn2)cn1` (configuration not stated) it was -7.58%.
On to `O=C(NCc1ccc(Br)cc1)NCC1CCOC1` (configuration not stated), for which the cytotoxicity at 10 µM is -4.51%.
For the molecule `COCCC(=O)N1C[C@@H](O)[C@H](N2CCN(c3ccccc3)CC2)C1`, the cytotoxicity at 10 µM amounted to 0.046%.
In the case of `CS(=O)(=O)NC[C@]12COC[C@H]1CN(CCc1ccccc1)C2` it was 12.3%; in that of `Cc1nn(C)c(N(C)C)c1CNCc1cccnc1OC(C)C`, -0.924%.
In the case of `CN(Cc1cccnc1N)Cc1cccc2ncccc12` it was 53.8%.
In the case of `Cn1ccnc1SCCNC1CCN(c2nc3ccccc3s2)CC1` it was 2.05%; in that of `CN1CCOC(CN(C(=O)CCCn2cccn2)c2nccs2)C1` (configuration not stated), -22.7%.
On to `Cc1ccc(CN2CC[C@H](c3nc4cccc(C(N)=O)c4[nH]3)C2)cc1`, for which the cytotoxicity at 10 µM turned out to be 35.1%.
In the case of `Cn1ccnc1CN1CCN(CC(O)c2ccc(F)c(F)c2)CC1` (configuration not stated) it was -12.9%; in that of `CC(C)c1cc(NCC2(CO)CCC2)ncn1`, 4.66%.
In the case of `COc1ccc2nnc(CCCC(=O)NCc3cccn3C)n2n1` it was 3.85%; in that of `CCc1nc2ccccc2n1C(CC)C(=O)N(C)CCc1noc(C)n1` (configuration not stated), 3.02%; in that of `Fc1cccc2[nH]c(CN3CCc4cncnc4C3)nc12`, -1.03%.
For `CCc1ccc(CN(Cc2ccccc2)CC(C)CO)nc1` (configuration not stated), the cytotoxicity at 10 µM turned out to be 9.11%.
In the case of `CC(C)Cc1cc(NC(=O)N2CCC(Oc3cccnc3)C2)n(C)n1` (configuration not stated) it was -4.71%; in that of `Cc1ccc2nc(CN(C)Cc3ccc(C)o3)cc(=O)n2c1`, -3.02%.
In the case of `COC(C)(C)C(=O)N[C@H]1CN(c2nccnc2N(C)C)C[C@@H]1C(C)C` it was 4.24%; in that of `CSc1nsc(SCC(=O)c2cc3c(cc2Cl)NC(=O)C3)n1`, 5.13%.
In the case of `CCOC(=O)CCNC(=O)c1nc(OCC)ccc1Cl` it was -7.6%; in that of `CN(C)c1ncc(I)c(C2CCCN2C)n1` (configuration not stated), 3.7%.
For `Cc1nc2ccccc2c(=O)n1CCC(=O)N1CCCC1`, the cytotoxicity at 10 µM was -10%.
In the case of `COc1ccc(CC(=O)N2CCN(C)c3ncccc3C2)cc1` it was -5.79%.
In the case of `Cc1ccc(C)c(OCC(=O)NC2CCN(c3ccccn3)CC2)c1` it was -3.42%.
For the molecule `COCC(C)(O)CNC(=O)c1cc(-c2ccc(F)cc2)nn1C` (configuration not stated), the cytotoxicity at 10 µM was -5.1%.
In the case of `COCCN1CCC2(COCc3cnc(N4CCOCC4)nc32)C1` (configuration not stated) it was 11.6%.
In the case of `CCOc1ccc2ccccc2c1CNCC1CCS(=O)(=O)C1` (configuration not stated) it was -3.4%.
In the case of `Cn1cc(CN2CCc3c(nnn3C)C2COCc2ccccc2)cn1` (configuration not stated) it was -126%.
`Cn1c(N)nnc1SC1CCCN(c2ccccc2F)C1=O` (configuration not stated): the cytotoxicity at 10 µM was -7.29%.
In the case of `CC1(C)CN(C(=O)CC2CCS(=O)(=O)CC2)C[C@]1(C)O` it was 5.91%; in that of `COCCN1CCN(Cc2cccc(OCC(N)=O)c2)CC1C` (configuration not stated), 2.43%.
In the case of `Cc1cnn(CC2CCCCN2Cc2nc(C)c3ccccc3n2)c1` (configuration not stated) it was -8.54%; in that of `Cc1cccc(CS(=O)(=O)CC(O)Cn2cccn2)c1` (configuration not stated), -2.07%.
In the case of `Cn1nccc1CCC(=O)NC1CCCN(c2ccccn2)C1` (configuration not stated) it was 4.18%; in that of `Cc1cc(N2CCC(N(C)Cc3cccnc3)C2=O)n(C)n1` (configuration not stated), -9.98%; in that of `CC1CN(C)CCN1C(=O)Nc1nc(-c2cccn2C)cs1` (configuration not stated), -2.38%.
As to `O=C(CCn1cccn1)N1C[C@H]2CC[C@@H](C1)N(Cc1ccccn1)C2=O`, the cytotoxicity at 10 µM is -13.6%.
In the case of `COc1ccc2nnc(CCCC(=O)NCc3ccccc3OC)n2n1`, the cytotoxicity at 10 µM was -5.95%.
In the case of `O=C1CO[C@H]2CN(C3CCOCC3)C[C@H]2N1Cc1ccccn1` it was 0.566%.
In the case of `Cc1ccc(-n2nnc(CC(=O)N3CCSCC3)c2C)cc1`, the cytotoxicity at 10 µM is -13.1%.
In the case of `CC(C)CN1CC2(CCN(C(=O)C3CSC(C)(C)C(=O)N3)CC2)CC1=O` (configuration not stated) it was 4.79%.
As for `Cc1cn(Cc2nc(CC(C)C)nn2-c2ccccn2)c(=O)[nH]c1=O`, the cytotoxicity at 10 µM is -8.66%.
In the case of `Cc1ccccc1CSc1nc(N)cc(N2CCC(CC(N)=O)CC2)n1` it was -10.4%.
Consider `CN(c1ccc(F)cc1)S(=O)(=O)c1cc2c(c(C(=O)O)c1)OCCO2`, for which the cytotoxicity at 10 µM was -5.79%.
In the case of `CCc1cc(CNC(=O)c2cc(NC(=O)C(C)C)ccc2Cl)[nH]n1` it was 9.36%; in that of `Cc1cc(C(F)(F)F)c2c(=O)n(Cc3ccon3)n(C)c2n1`, 5.85%.
In the case of `c1cncc(COCc2nnc3n2CCN(Cc2cccs2)C3)c1` it was 0.399%; in that of `CC(NC(=O)c1cccc(CN2CCN(C)CC2)c1)c1nccs1` (configuration not stated), -4.28%; in that of `CSc1ccc(S(=O)(=O)N2CCCCC2CCNC(C)=O)cc1` (configuration not stated), -9.61%.
In the case of `Fc1ccc(CN2CCCC2c2cncc(-n3ccnc3)n2)cc1` (configuration not stated) it was 5.82%; in that of `Cc1cncnc1C1CCN(CCO)CC1`, -7.26%; in that of `CC(C)c1cc(C(=O)N2CCc3ccccc3C2C(=O)O)nn1C` (configuration not stated), -2.53%.
In the case of `COC(=O)CNC(=O)CCCn1cnc2ccccc2c1=O`, the cytotoxicity at 10 µM was -7.48%.
In the case of `CC(=O)N1CCCN(C(=O)c2csc(-c3ccc(C)cc3C)n2)CC1` it was 20.8%; in that of `COc1ccc(NCc2ccccc2N2CCN(C(C)=O)CC2)cn1`, 1.85%; in that of `CC(C)(CO)NC(=O)C1CCC(=O)N(Cc2ccc(Cl)cc2)C1` (configuration not stated), -6.14%.
